Test results taken from ChEMBL document CHEMBL3351394 (J Med Chem, 2014).
Values after ≈ are worked out from the molar mass of the structure shown.

Experiments:
[1] = biological target: T1, Bile acid receptor (Homo sapiens) (UniProt Q96RI1); assay: Agonist activity at FXR in human HepG2 cells assessed as induction of BSEP mrNA expression at 1 uM by quantitative PCR method; assay type: cell-based
T1 sequence (whole entry): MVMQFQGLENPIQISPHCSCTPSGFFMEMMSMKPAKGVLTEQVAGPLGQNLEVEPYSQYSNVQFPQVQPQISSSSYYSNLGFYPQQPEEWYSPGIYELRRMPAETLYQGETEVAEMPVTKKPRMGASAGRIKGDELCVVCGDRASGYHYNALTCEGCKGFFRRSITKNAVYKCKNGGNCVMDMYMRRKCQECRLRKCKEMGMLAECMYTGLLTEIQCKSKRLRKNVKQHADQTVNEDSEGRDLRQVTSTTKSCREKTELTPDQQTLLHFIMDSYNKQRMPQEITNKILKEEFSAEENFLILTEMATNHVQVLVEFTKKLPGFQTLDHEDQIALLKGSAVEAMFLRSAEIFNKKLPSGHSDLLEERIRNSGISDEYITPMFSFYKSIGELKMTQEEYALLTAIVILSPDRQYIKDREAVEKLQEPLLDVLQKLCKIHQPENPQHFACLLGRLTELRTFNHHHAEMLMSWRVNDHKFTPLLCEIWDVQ
Summary of the method: (§1)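 HepG2 cells were seeded at 2 × 10⁶ per well. After 24 h they were switched to MEM with 1% charcoal-stripped FCS, and 24 h later dosed with compound (0.1, 0.3, 1, 3, 10 μM; 0.1% DMSO final) for 24 h. Total RNA was reverse transcribed and analysed by qPCR, GAPDH-normalized, ΔΔCt method. Samples were run in duplicate in ≥4 independent experiments.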

[2] = biological target: T1, Bile acid receptor (Homo sapiens); assay: Agonist activity at FXR in human HepG2 cells assessed as induction of CYP7A1 mrNA expression at 0.1 uM by quantitative PCR method; assay type: cell-based; summary of the method: as §1
HeLa = assay: Cytotoxicity against human HeLa cells assessed as compound concentration causing reduction in cell viability by reporter gene assay; assay type: cell-based
[3] = biological target: T1, Bile acid receptor (Homo sapiens); assay: Agonist activity at FXR in human HepG2 cells assessed as induction of SHP mrNA expression at 3 uM by quantitative PCR method; assay type: cell-based; summary of the method: as §1
Bile acid receptor = biological target: T2, Bile acid receptor (Homo sapiens, UniProt Q96RI1); assay: Agonist activity at human FXR expressed in human HeLa cells assessed as receptor activation by BSEP promoter-driven firefly luciferase reporter gene assay; assay type: cell-based; details: read-out: EC50
T2 sequence (Q96RI1 whole entry): T1 sequence (whole entry)

Homo sapiens [4] = species on record: Homo sapiens; assay: Selectivity index, ratio of EC50 for GAL4-tagged PPARalpha (unknown origin) to EC50 for human FXR
[5] = biological target: T1, Bile acid receptor (Homo sapiens); assay: Agonist activity at FXR in human HepG2 cells assessed as induction of BSEP mrNA expression at 0.3 uM by quantitative PCR method; assay type: cell-based; summary of the method: as §1
[6] = biological target: T1, Bile acid receptor (Homo sapiens); assay: Agonist activity at FXR in human HepG2 cells assessed as induction of SHP mrNA expression at 0.1 uM by quantitative PCR method; assay type: cell-based; summary of the method: as §1
[7] = biological target: T3, G-protein coupled bile acid receptor 1 (Homo sapiens, UniProt Q8TDU6); assay: Activity at TGR5 in human NCI-H716 cells assessed as effect on intracellular cAMP accumulation incubated for 60 mins by HTR-FRET assay; assay type: functional, cell-based
T3 sequence (Q8TDU6 whole entry): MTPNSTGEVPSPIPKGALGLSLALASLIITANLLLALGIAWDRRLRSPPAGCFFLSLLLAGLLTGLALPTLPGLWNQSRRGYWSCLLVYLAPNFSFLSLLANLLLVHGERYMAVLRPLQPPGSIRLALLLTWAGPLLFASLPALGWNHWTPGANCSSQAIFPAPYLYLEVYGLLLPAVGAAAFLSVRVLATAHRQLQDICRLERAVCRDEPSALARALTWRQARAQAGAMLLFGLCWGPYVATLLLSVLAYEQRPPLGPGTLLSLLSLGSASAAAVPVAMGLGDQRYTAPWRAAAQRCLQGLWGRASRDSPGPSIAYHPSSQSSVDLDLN
Summary of the method: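 NCI-H716 cells on Matrigel-coated plates were stimulated 24 h after plating with increasing compound concentrations for 60 min at 37 °C in OptiMEM containing 1 mM IBMX. Intracellular cAMP was read by HTRF (Lance kit).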

[8] = biological target: T1, Bile acid receptor (Homo sapiens); assay: Agonist activity at FXR in human HepG2 cells assessed as induction of IBABP mrNA expression at 10 uM by quantitative PCR method; assay type: cell-based
HepG2 [9] = assay: Cytotoxicity against human HepG2 cells assessed as compound concentration causing reduction in cell viability by WST1 assay; assay type: cell-based
Summary of the method: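 WST-1 viability in HepG2 cells (3 × 10⁴ per well) in DMEM with 1% FCS, after 48 h exposure to 1, 10, 30 and 100 μM compound. Controls were Revlotron 100 μM (positive) and zileuton 100 μM or DMEM/1% DMSO (negative). WST reagent was added for 45 min and absorbance read at 450/620 nm; untreated set as 100%. Three repeats in triplicate.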

[10] = biological target: T1, Bile acid receptor (Homo sapiens); assay: Agonist activity at FXR in human HepG2 cells assessed as induction of CYP7A1 mrNA expression at 1 uM by quantitative PCR method; assay type: cell-based; summary of the method: as §1
[11] = biological target: T1, Bile acid receptor (Homo sapiens); assay: Agonist activity at FXR in human HepG2 cells assessed as induction of OSTalpha mrNA expression at 3 uM by quantitative PCR method; assay type: cell-based; summary of the method: as §1
[12] = biological target: T1, Bile acid receptor (Homo sapiens); assay: Agonist activity at FXR in human HepG2 cells assessed as induction of BSEP mrNA expression at 0.1 uM by quantitative PCR method; assay type: cell-based; summary of the method: as §1
[13] = biological target: T1, Bile acid receptor (Homo sapiens); assay: Agonist activity at FXR in human HepG2 cells assessed as induction of IBABP mrNA expression at 1 uM by quantitative PCR method; assay type: cell-based
Homo sapiens [14] = species on record: Homo sapiens; assay: Selectivity index, ratio of EC50 for GAL4-tagged PPARgamma (unknown origin) to EC50 for human FXR
[15] = biological target: T1, Bile acid receptor (Homo sapiens); assay: Agonist activity at FXR in human HepG2 cells assessed as induction of OSTalpha mrNA expression at 0.1 uM by quantitative PCR method; assay type: cell-based; summary of the method: as §1
[16] = biological target: T1, Bile acid receptor (Homo sapiens); assay: Agonist activity at FXR in human HepG2 cells assessed as induction of IBABP mrNA expression at 3 uM by quantitative PCR method; assay type: cell-based
[17] = biological target: T1, Bile acid receptor (Homo sapiens); assay: Agonist activity at FXR in human HepG2 cells assessed as induction of CYP7A1 mrNA expression at 3 uM by quantitative PCR method; assay type: cell-based; summary of the method: as §1
[18] = Aqueous solubility of the compound; assay type: physicochemical; details: water (aqueous)
HepG2 [19] = assay: Cytotoxicity against human HepG2 cells assessed as compound concentration causing reduction in cell viability by LDH release assay; assay type: cell-based
Summary of the method: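 HepG2 cells were plated at 3 × 10⁴ per well. After 24 h they were switched to DMEM with 1% FCS and treated for 48 h; 2% Triton X-100 added 2 h before reading served as 100%. LDH reagent was added to the supernatant for 20 min and absorbance read at 490/690 nm. Triplicates, ≥3 independent repeats.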

[20] = biological target: T1, Bile acid receptor (Homo sapiens); assay: Agonist activity at FXR in human HepG2 cells assessed as induction of OSTalpha mrNA expression at 10 uM by quantitative PCR method; assay type: cell-based; summary of the method: as §1
[21] = biological target: T1, Bile acid receptor (Homo sapiens); assay: Agonist activity at FXR in human HepG2 cells assessed as induction of BSEP mrNA expression at 3 uM by quantitative PCR method; assay type: cell-based; summary of the method: as §1

In the case of COc1ccc(C(=O)Nc2cccc(C(=O)O)c2)c(NC(=O)c2ccc(C(C)(C)C)cc2)c1, the Activity [1] is reported as 319%, the Activity [2] is reported as 52% and the Activity (HeLa) is reported as “>= 30 uM”. The Activity [3] was 185%, the EC50 (Bile acid receptor) was 8 nM and the Ratio EC50 (Homo sapiens [4]) was greater than 1000. For the same compound, the Activity [5] was 300%, the Activity [6] was 239% and the EC50 [7] was 30 µM. The Activity [8] was 144%, the Activity (HepG2 [9]) was “>= 30 uM” and the Activity [10] was 55%. It also gave an Activity [11] of 149%, an Activity [12] of 294% and an Activity [13] of 161%. The Ratio EC50 (Homo sapiens [14]) was 375, the Activity [15] was 151% and the Activity [16] was 168%. For the same compound, the Activity [17] was 67%, the solubility [18] was 2.6 µg/mL (≈ 5.82 µM) and the Activity (HepG2 [19]) was “>= 30 uM”. It also gave an Activity [20] of 234% and an Activity [21] of 326%.
